Data on 4 molecules can be found in ChEMBL document CHEMBL1153856, “Synthesis and spectral characterization of a new class of N-(N-methylpiperazinoacetyl)-2,6-diarylpiperidin-4-ones: antimicrobial, analgesic and antipyretic studies” (2009).

The structures appear in SMILES notation. Values after ≈ are worked out from the molar mass of the structure shown. A value given as a limit tells only on which side of the number the result lay.

Holding throughout (format): functional
One assay has as its system Staphylococcus aureus. Description: Antimicrobial activity against Staphylococcus aureus after 24 hrs by twofold serial dilution method. Summed up: (§1)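 Twofold serial broth dilution in nutrient broth at pH 7.4 ± 0.2. Compound stocks were 1 mg/mL in DMSO, diluted 1:5 into seeded broth, then six serial dilutions. Inocula came from 24 h nutrient-agar cultures, final 10⁵ cfu/mL. Incubation was 37 ± 1 °C for 24 h, with growth and solvent controls. MIC was read visually; ciprofloxacin was the standard.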

The next assay has as its system Escherichia coli. Description: Antimicrobial activity against Escherichia coli after 24 hrs by twofold serial dilution method. Summed up:
as §1

The test system of the next assay is Pseudomonas aeruginosa. Description: Antimicrobial activity against Pseudomonas aeruginosa after 24 hrs by twofold serial dilution method. The method in brief:
as §1

The test system of assay [1] is Salmonella enterica subsp. enterica serovar Typhi str. CT18. Description: Antimicrobial activity against Salmonella typhi after 24 hrs by twofold serial dilution method. The method in brief:
as §1

The test system of the next assay is Klebsiella pneumoniae. The experiment in a line: Antimicrobial activity against Klebsiella pneumoniae after 24 hrs by twofold serial dilution method. Summed up:
as §1

The subject of a further assay is Candida albicans. Description: Antimicrobial activity against Candida albicans after 72 to 96 hrs by twofold serial dilution method. Summed up: (§2)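 Twofold serial broth dilution in Sabouraud dextrose broth at pH 5.6. Spores came from 1–7-day Sabouraud agar slants, final inoculum 1.1–1.5 × 10² cfu/mL. Compound stocks were 1 mg/mL in DMSO, diluted 1:5 into seeded broth, then six serial dilutions. Incubation was 28 ± 1 °C for 72–96 h, with growth and solvent controls. MIC was read visually; amphotericin B was the standard.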

For another assay, the system named is Rhizopus. Description: Antimicrobial activity against Rhizopus sp. after 72 to 96 hrs by twofold serial dilution method. The method in brief: as §2
In another assay the test system is Aspergillus niger. The experiment in a line: Antimicrobial activity against Aspergillus niger after 72 to 96 hrs by twofold serial dilution method. The method in brief: as §2
The subject of the next assay is Aspergillus flavus. Description: Antimicrobial activity against Aspergillus flavus after 72 to 96 hrs by twofold serial dilution method. Summed up: as §2
For assay [2], the system named is Mus musculus. Description: Analgesic activity in albino mouse assessed as inhibition of acetic acid-induced writhing response at 30 mg/kg, po administered 1 hr prior to acetic acid challenge relative to control. Summed up:
(§3)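 Albino mice of both sexes, 20–25 g, n = 6 per group. Doses of 30, 60 or 90 mg/kg were given orally as suspensions in 1% sodium CMC. 1 h later, 1% acetic acid in normal saline (10 mL/kg) was injected ip. Complete extension of either hind limb counted as a writhe. Counting started 5 min after injection and ran 30 min. Results are % inhibition = [1 − T/C] × 100 versus vehicle controls, mean ± SEM.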
In general terms: An intraperitoneal irritant provokes the stretching counted in writhing tests.

Assay [3] relates to Mus musculus. Description: Analgesic activity in albino mouse assessed as inhibition of acetic acid-induced writhing response at 60 mg/kg, po administered 1 hr prior to acetic acid challenge relative to control. Summed up:
as §3

Assay [4] deals with Mus musculus. Description: Analgesic activity in albino mouse assessed as inhibition of acetic acid-induced writhing response at 90 mg/kg, po administered 1 hr prior to acetic acid challenge relative to control. The method in brief: as §3
Assay [5] deals with Rattus norvegicus. The experiment in a line: Antipyretic activity against brewer's yeast-induced hyperthermia in Wistar rat assessed as change in rectal temperature at 30 mg/kg, po after 30 mins. The method in brief:
(§4)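 Wistar rats of both sexes, 200–250 g, received brewer's yeast in normal saline sc. Rectal temperature was taken with a digital thermometer (precision 0.1 °C). At 18 h, rats whose temperature had risen 0.3–0.5 °C were selected. Test compounds (30 or 60 mg/kg) or indomethacin (5 mg/kg) were given orally in 1% CMC; controls received vehicle only. Temperature was measured at 30, 60, 90, 120 and 150 min, mean ± SEM.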

The test system of assay [6] is Rattus norvegicus. The experiment in a line: Antipyretic activity against brewer's yeast-induced hyperthermia in Wistar rat assessed as change in rectal temperature at 30 mg/kg, po after 60 mins. Summed up: as §4
The subject of assay [7] is Rattus norvegicus. Description: Antipyretic activity against brewer's yeast-induced hyperthermia in Wistar rat assessed as change in rectal temperature at 30 mg/kg, po after 90 mins. Summed up: as §4
Assay [8] has as its system Rattus norvegicus. Description: Antipyretic activity against brewer's yeast-induced hyperthermia in Wistar rat assessed as change in rectal temperature at 30 mg/kg, po after 120 mins. The method in brief:
as §4

Assay [9] relates to Rattus norvegicus. Description: Antipyretic activity against brewer's yeast-induced hyperthermia in Wistar rat assessed as change in rectal temperature at 30 mg/kg, po after 150 mins. Summed up:
as §4

Assay [10] relates to Rattus norvegicus. The experiment in a line: Antipyretic activity against brewer's yeast-induced hyperthermia in Wistar rat assessed as change in rectal temperature at 60 mg/kg, po after 30 mins. The method in brief:
as §4

The subject of assay [11] is Rattus norvegicus. The experiment in a line: Antipyretic activity against brewer's yeast-induced hyperthermia in Wistar rat assessed as change in rectal temperature at 60 mg/kg, po after 60 mins. Summed up:
as §4

Assay [12] has as its system Rattus norvegicus. Description: Antipyretic activity against brewer's yeast-induced hyperthermia in Wistar rat assessed as change in rectal temperature at 60 mg/kg, po after 90 mins. The method in brief: as §4
The subject of assay [13] is Rattus norvegicus. Description: Antipyretic activity against brewer's yeast-induced hyperthermia in Wistar rat assessed as change in rectal temperature at 60 mg/kg, po after 120 mins. Summed up: as §4
Assay [14] relates to Rattus norvegicus. The experiment in a line: Antipyretic activity against brewer's yeast-induced hyperthermia in Wistar rat assessed as change in rectal temperature at 60 mg/kg, po after 150 mins. The method in brief:
as §4

In assay [15] the test system is Rattus norvegicus. Description: Antipyretic activity against brewer's yeast-induced hyperthermia in Wistar rat assessed as change in rectal temperature at 5 mg/kg, po after 30 mins. The method in brief:
as §4

The test system of assay [16] is Rattus norvegicus. Description: Antipyretic activity against brewer's yeast-induced hyperthermia in Wistar rat assessed as change in rectal temperature at 5 mg/kg, po after 60 mins. Summed up: as §4
Assay [17] has as its system Rattus norvegicus. The experiment in a line: Antipyretic activity against brewer's yeast-induced hyperthermia in Wistar rat assessed as change in rectal temperature at 5 mg/kg, po after 90 mins. Summed up: as §4
The test system of assay [18] is Rattus norvegicus. The experiment in a line: Antipyretic activity against brewer's yeast-induced hyperthermia in Wistar rat assessed as change in rectal temperature at 5 mg/kg, po after 120 mins. The method in brief: as §4
The subject of assay [19] is Rattus norvegicus. The experiment in a line: Antipyretic activity against brewer's yeast-induced hyperthermia in Wistar rat assessed as change in rectal temperature at 5 mg/kg, po after 150 mins. Summed up: as §4

For `CC(C)C1C(=O)CC(c2ccccc2)N(C(=O)CN2CCN(C)CC2)C1c1ccccc1` (stereo unspecified), the minimal inhibitory concentration (MIC) (usually the smallest concentration in the dilution series that meets the test's criterion for growth inhibition) with Staphylococcus aureus was 200 µg/mL (≈ 461 µM); in the assay on Escherichia coli, 100 µg/mL (≈ 231 µM); in the assay on Pseudomonas aeruginosa it was 100 µg/mL (≈ 231 µM); in assay [1], 50 µg/mL (≈ 115 µM); with Klebsiella pneumoniae, 200 µg/mL (≈ 461 µM); against Candida albicans, 200 µg/mL (≈ 461 µM). Besides, the minimal inhibitory concentration (MIC) was 50 µg/mL (≈ 115 µM) with Rhizopus, 100 µg/mL (≈ 231 µM) in the assay with Aspergillus niger and 100 µg/mL (≈ 231 µM) with Aspergillus flavus. Moreover, the inhibition in vivo (in general, the percentage by which the read-out fell short of the control) at 30 mg/kg in the assay with Mus musculus [2] is 5.6%. The inhibition in vivo at 60 mg/kg in the assay on Mus musculus [3] amounted to 18.1%. Besides, the inhibition in vivo at 90 mg/kg in the assay with Mus musculus [4] is 2.2%. The Activity in the assay with Rattus norvegicus [5] was 38.15 °C; in the assay with Rattus norvegicus [6] it was 38.1 °C; with Rattus norvegicus [7], 38.01 °C; with Rattus norvegicus [8], 38.96 °C; in the assay with Rattus norvegicus [9], 38.9 °C; with Rattus norvegicus [10], 38.05 °C. In addition, the Activity with Rattus norvegicus [11] came to 38.01 °C; with Rattus norvegicus [12], 38.95 °C; in the assay with Rattus norvegicus [13], 38.9 °C; with Rattus norvegicus [14], 38.75 °C.
As to `COc1ccc(C2C(C)C(=O)C(C)C(c3ccc(OC)cc3)N2C(=O)CN2CCN(C)CC2)cc1` (stereo unspecified), the MIC against Staphylococcus aureus amounted to 12.5 µg/mL (≈ 26.1 µM); in the assay with Escherichia coli it was 25 µg/mL (≈ 52.1 µM); against Pseudomonas aeruginosa, 50 µg/mL (≈ 104 µM); in [1], 100 µg/mL (≈ 208 µM); with Klebsiella pneumoniae it was 25 µg/mL (≈ 52.1 µM); in the assay with Candida albicans, 6.25 µg/mL (≈ 13 µM). Moreover, the values for the minimal inhibitory concentration (MIC) in the assay with Rhizopus, with Aspergillus niger and with Aspergillus flavus were 25 µg/mL (≈ 52.1 µM), 25 µg/mL (≈ 52.1 µM) and 12.5 µg/mL (≈ 26.1 µM), respectively. In addition, in the assay with Mus musculus [2], the inhibition in vivo at 30 mg/kg turned out to be 46.2%. In addition, in the assay on Mus musculus [3], the inhibition in vivo at 60 mg/kg is 59.1%. The inhibition in vivo at 90 mg/kg with Mus musculus [4] is 38.7%. The Activity in the assay on Rattus norvegicus [5] was 38.1 °C; in the assay on Rattus norvegicus [6] it was 38.01 °C; with Rattus norvegicus [7] it was 37.95 °C; in the assay on Rattus norvegicus [8] it was 37.8 °C; in the assay on Rattus norvegicus [9], 37.7 °C; in the assay with Rattus norvegicus [10], 38.01 °C. In addition, the Activity with Rattus norvegicus [11] is 38.95 °C; with Rattus norvegicus [12] it was 37.9 °C; with Rattus norvegicus [13] it was 37.85 °C; with Rattus norvegicus [14] it was 37.6 °C.
With `CC1C(=O)CC(c2ccccc2)N(C(=O)CN2CCN(C)CC2)C1c1ccccc1` (stereo unspecified), the MIC with Staphylococcus aureus is over 200 µg/mL; in the assay on Escherichia coli, 100 µg/mL (≈ 247 µM); in the assay with Pseudomonas aeruginosa, over 200 µg/mL; in assay [1], 200 µg/mL (≈ 493 µM); with Klebsiella pneumoniae, 200 µg/mL (≈ 493 µM); against Candida albicans, over 200 µg/mL. Further, the minimum inhibitory concentration (MIC) against Rhizopus is over 200 µg/mL; against Aspergillus niger, 100 µg/mL (≈ 247 µM); against Aspergillus flavus, 100 µg/mL (≈ 247 µM). For the same molecule, in the assay with Mus musculus [2], the inhibition in vivo at 30 mg/kg stood at 6.3%. Also, the inhibition in vivo at 60 mg/kg with Mus musculus [3] was determined as 15.6%. The inhibition in vivo at 90 mg/kg in the assay with Mus musculus [4] stood at 17.7%. In addition, the Activity with Rattus norvegicus [5] was determined as 38.25 °C; in the assay with Rattus norvegicus [6], 38.2 °C; in the assay on Rattus norvegicus [7], 38.1 °C; in the assay on Rattus norvegicus [8], 38.03 °C; with Rattus norvegicus [9] it was 38.01 °C; in the assay on Rattus norvegicus [10] it was 38.2 °C. Further, the Activity with Rattus norvegicus [11] is 38.1 °C; with Rattus norvegicus [12], 38.02 °C; in the assay with Rattus norvegicus [13], 38.01 °C; with Rattus norvegicus [14], 38.95 °C.
`COc1ccc2c(c1)c(CC(=O)O)c(C)n2C(=O)c1ccc(Cl)cc1` [INDOMETHACIN]: the Activity with Rattus norvegicus [15] was 38.1 °C; in the assay with Rattus norvegicus [16], 37.9 °C; in the assay on Rattus norvegicus [17] it was 37.8 °C; in the assay on Rattus norvegicus [18] it was 37.7 °C; in the assay with Rattus norvegicus [19], 37.5 °C.
